From ChEMBL document CHEMBL4689842, “EUbOPEN Chemogenomics Library wave 1” (2021)

Test system: HEK-293T
Test: Multiplex assay against HEK293T;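 on Population Tubulin-Different-Phenotype (%): share of the cells with healthy nuclei that show this phenotype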
Format: toxicity, cell-based
Conditions: human
In short: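 At seeding, live cells were stained with Hoechst33342, BioTracker Green Microtubule Cytoskeleton Dye, MitoTracker Red and Annexin V Alexa Fluor 680. After compound addition they were imaged on a CQ1 microscope at 37°C and 5% CO2, and CellPathfinder machine-learning gating sorted them into Hoechst high-intensity objects or normal cells, with normal cells further split into healthy, pyknosed or fragmented nuclei and pyknosed cells into mitotic or apoptotic. Tubulin, mitochondrial-mass and membrane-permeability phenotypes are given as per cents of cells with healthy nuclei.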

[1] = 12 h, 1 µM, compound concentration 1 uM, replicate 1
[2] = 12 h, 1 µM, compound concentration 1 uM, replicate 2
[3] = 12 h, 10 µM, compound concentration 10 uM, replicate 1
[4] = 12 h, 10 µM, compound concentration 10 uM, replicate 2
[5] = 24 h, 1 µM, compound concentration 1 uM, replicate 1
[6] = 24 h, 1 µM, compound concentration 1 uM, replicate 2
[7] = 24 h, 10 µM, compound concentration 10 uM, replicate 1
[8] = 24 h, 10 µM, compound concentration 10 uM, replicate 2
[9] = 48 h, 1 µM, compound concentration 1 uM, replicate 1
[10] = 48 h, 1 µM, compound concentration 1 uM, replicate 2
[11] = 48 h, 10 µM, compound concentration 10 uM, replicate 1
[12] = 48 h, 10 µM, compound concentration 10 uM, replicate 2

With `CN1CCC[C@@H]1CCO[C@](C)(c1ccccc1)c1ccc(Cl)cc1.O=C(O)/C=C/C(=O)O` [CLEMASTINE FUMARATE] the “Population Apoptotic (%)” value [1] was 56%, the “Population Fragmented Nuclei (%)” value [1] was 10% and the “Population Healthy Nuclei (%)” value [1] was 23%. The “Population Hoechst High Intensity Objects (%)” value [1] was 9%, the “Population Membrane Permeable-Phenotype (%)” value [1] was 5% and the “Population Mitochondria Different-Phenotype (%)” value [1] was 96%. For the same compound, the “Population Mitotic Cells (%)” value [1] was 43%, the “Population Normal (%)” value [1] was 90% and the “Population Pyknosed Nuclei (%)” value [1] was 65%. For the same compound, the “Population Tubulin-Different-Phenotype (%)” value [1] was 78%, the “Total Cell Count” value [1] was 278 and the “Population Apoptotic (%)” value [2] was 25%. The “Population Fragmented Nuclei (%)” value [2] was 4%, the “Population Healthy Nuclei (%)” value [2] was 32% and the “Population Hoechst High Intensity Objects (%)” value [2] was 3%. The “Population Membrane Permeable-Phenotype (%)” value [2] was 13%, the “Population Mitochondria Different-Phenotype (%)” value [2] was 48% and the “Population Mitotic Cells (%)” value [2] was 75%. The “Population Normal (%)” value [2] was 96%, the “Population Pyknosed Nuclei (%)” value [2] was 62% and the “Population Tubulin-Different-Phenotype (%)” value [2] was 52%. The “Total Cell Count” value [2] was 217, the “Population Apoptotic (%)” value [3] was 92% and the “Population Fragmented Nuclei (%)” value [3] was 14%. The “Population Healthy Nuclei (%)” value [3] was 17%, the “Population Hoechst High Intensity Objects (%)” value [3] was 18% and the “Population Membrane Permeable-Phenotype (%)” value [3] was 6%. For the same compound, the “Population Mitochondria Different-Phenotype (%)” value [3] was 100%, the “Population Mitotic Cells (%)” value [3] was 7% and the “Population Normal (%)” value [3] was 81%. The “Population Pyknosed Nuclei (%)” value [3] was 67%, the “Population Tubulin-Different-Phenotype (%)” value [3] was 93% and the “Total Cell Count” value [3] was 209. The “Population Apoptotic (%)” value [4] was 85%, the “Population Fragmented Nuclei (%)” value [4] was 6% and the “Population Healthy Nuclei (%)” value [4] was 15%. For the same compound, the “Population Hoechst High Intensity Objects (%)” value [4] was 6%, the “Population Membrane Permeable-Phenotype (%)” value [4] was 4% and the “Population Mitochondria Different-Phenotype (%)” value [4] was 96%. The “Population Mitotic Cells (%)” value [4] was 14%, the “Population Normal (%)” value [4] was 93% and the “Population Pyknosed Nuclei (%)” value [4] was 78%. The “Population Tubulin-Different-Phenotype (%)” value [4] was 92%, the “Total Cell Count” value [4] was 172 and the “Population Apoptotic (%)” value [5] was 59%. The “Population Fragmented Nuclei (%)” value [5] was 12%, the “Population Healthy Nuclei (%)” value [5] was 18% and the “Population Hoechst High Intensity Objects (%)” value [5] was 21%. The “Population Membrane Permeable-Phenotype (%)” value [5] was 0%, the “Population Mitochondria Different-Phenotype (%)” value [5] was 95% and the “Population Mitotic Cells (%)” value [5] was 40%. For the same compound, the “Population Normal (%)” value [5] was 78%, the “Population Pyknosed Nuclei (%)” value [5] was 68% and the “Population Tubulin-Different-Phenotype (%)” value [5] was 63%. For the same compound, the “Total Cell Count” value [5] was 274, the “Population Apoptotic (%)” value [6] was 42% and the “Population Fragmented Nuclei (%)” value [6] was 7%. For the same compound, the “Population Healthy Nuclei (%)” value [6] was 60%, the “Population Hoechst High Intensity Objects (%)” value [6] was 1% and the “Population Membrane Permeable-Phenotype (%)” value [6] was 4%. For the same compound, the “Population Mitochondria Different-Phenotype (%)” value [6] was 56%, the “Population Mitotic Cells (%)” value [6] was 57% and the “Population Normal (%)” value [6] was 98%. The “Population Pyknosed Nuclei (%)” value [6] was 32%, the “Population Tubulin-Different-Phenotype (%)” value [6] was 60% and the “Total Cell Count” value [6] was 273. The “Population Fragmented Nuclei (%)” value [7] was 15%, the “Population Healthy Nuclei (%)” value [7] was 11% and the “Population Hoechst High Intensity Objects (%)” value [7] was 23%. The “Population Membrane Permeable-Phenotype (%)” value [7] was 0%, the “Population Mitochondria Different-Phenotype (%)” value [7] was 100% and the “Population Normal (%)” value [7] was 76%. The “Population Pyknosed Nuclei (%)” value [7] was 72%, the “Population Tubulin-Different-Phenotype (%)” value [7] was 94% and the “Total Cell Count” value [7] was 211. For the same compound, the “Population Apoptotic (%)” value [8] was 92%, the “Population Fragmented Nuclei (%)” value [8] was 4% and the “Population Healthy Nuclei (%)” value [8] was 20%. The “Population Hoechst High Intensity Objects (%)” value [8] was 6%, the “Population Membrane Permeable-Phenotype (%)” value [8] was 6% and the “Population Mitochondria Different-Phenotype (%)” value [8] was 93%. For the same compound, the “Population Mitotic Cells (%)” value [8] was 7%, the “Population Normal (%)” value [8] was 93% and the “Population Pyknosed Nuclei (%)” value [8] was 74%. For the same compound, the “Population Tubulin-Different-Phenotype (%)” value [8] was 93%, the “Total Cell Count” value [8] was 159 and the “Population Apoptotic (%)” value [9] was 66%. The “Population Fragmented Nuclei (%)” value [9] was 21%, the “Population Healthy Nuclei (%)” value [9] was 11% and the “Population Hoechst High Intensity Objects (%)” value [9] was 23%. For the same compound, the “Population Membrane Permeable-Phenotype (%)” value [9] was 4%, the “Population Mitochondria Different-Phenotype (%)” value [9] was 88% and the “Population Mitotic Cells (%)” value [9] was 33%. For the same compound, the “Population Normal (%)” value [9] was 76%, the “Population Pyknosed Nuclei (%)” value [9] was 66% and the “Population Tubulin-Different-Phenotype (%)” value [9] was 72%. For the same compound, the “Total Cell Count” value [9] was 276, the “Population Apoptotic (%)” value [10] was 21% and the “Population Fragmented Nuclei (%)” value [10] was 4%. For the same compound, the “Population Healthy Nuclei (%)” value [10] was 81%, the “Population Hoechst High Intensity Objects (%)” value [10] was 1% and the “Population Membrane Permeable-Phenotype (%)” value [10] was 5%. For the same compound, the “Population Mitochondria Different-Phenotype (%)” value [10] was 29%, the “Population Mitotic Cells (%)” value [10] was 78% and the “Population Normal (%)” value [10] was 98%. For the same compound, the “Population Pyknosed Nuclei (%)” value [10] was 13%, the “Population Tubulin-Different-Phenotype (%)” value [10] was 60% and the “Total Cell Count” value [10] was 406. The “Population Apoptotic (%)” value [11] was 86%, the “Population Fragmented Nuclei (%)” value [11] was 24% and the “Population Healthy Nuclei (%)” value [11] was 1%. For the same compound, the “Population Hoechst High Intensity Objects (%)” value [11] was 23%, the “Population Membrane Permeable-Phenotype (%)” value [11] was 0% and the “Population Mitochondria Different-Phenotype (%)” value [11] was 100%. For the same compound, the “Population Mitotic Cells (%)” value [11] was 13%, the “Population Normal (%)” value [11] was 76% and the “Population Pyknosed Nuclei (%)” value [11] was 73%. The “Population Tubulin-Different-Phenotype (%)” value [11] was 66%, the “Total Cell Count” value [11] was 230 and the “Population Apoptotic (%)” value [12] was 97%. The “Population Fragmented Nuclei (%)” value [12] was 14%, the “Population Healthy Nuclei (%)” value [12] was 15% and the “Population Hoechst High Intensity Objects (%)” value [12] was 8%. The “Population Membrane Permeable-Phenotype (%)” value [12] was 8%, the “Population Mitochondria Different-Phenotype (%)” value [12] was 83% and the “Population Mitotic Cells (%)” value [12] was 2%. For the same compound, the “Population Normal (%)” value [12] was 91%, the “Population Pyknosed Nuclei (%)” value [12] was 69% and the “Population Tubulin-Different-Phenotype (%)” value [12] was 75%. The “Total Cell Count” value [12] was 168.
